SMARCA2 activ – SMARCA2 function activation, primary screen. 370,000 tested, 1% active. activation, % at 9.1 µM. MG213 cells, MMTV-luciferase reporter, dexamethasone, overnight; in the data active means activation above about 7.8%;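 further: 0% = vehicle wells and 100% = reference activator wells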
NR2E3 ag-1 – NR2E3 (human) agonism. inhibition of corepressor binding, % at 4.78 µM. Q9Y5X4. AID 2300. GST-NR2E3/biotin-RetCOR TR-FRET, 1536-well. 320,000 tested, 0.12% active;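 active means percent inhibition above the cutoff of mean plus 3 SD of all tested compounds, set per screening campaign, cut at about 20% in these data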;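 further: 0% = DMSO wells and 100% = biotin wells as full block of FRET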
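Test system – NR2E3–RetCOR corepressor complex · Quantity – NR2E3 fusion 1.35 nM · Buffer or medium – Tris pH 7.5 · Incubation – Compound–protein incubation for 5 h at 4 °C · Technique – TR-FRET, Eu(K)-anti-GST donor, streptavidin-D2 acceptor, ex 340, em 617/671 nm · Evaluation – percent inhibition of 671/617 nm emission ratio versus biotin and DMSO controls · Plate – 1536-well format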
JMJD2C inh – human JMJD2C demethylase inhibition; Q9H3R0; GST-JMJD2C(1-420) H3K9me3 demethylation, DELFIA europium; inhibition, % at 2.35 µM; 330,000 tested, 0.069% active;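 active means more than half of a compound's replicate wells show inhibition beyond 50%, single wells judged on their own value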;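 further: signal counts dimethyl H3K9 product captured on neutravidin plate; 0% = median of DMSO wells and 100% = 0.3 times that DMSO median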
Target sequence (Q9H3R0 1-420 limits assumed): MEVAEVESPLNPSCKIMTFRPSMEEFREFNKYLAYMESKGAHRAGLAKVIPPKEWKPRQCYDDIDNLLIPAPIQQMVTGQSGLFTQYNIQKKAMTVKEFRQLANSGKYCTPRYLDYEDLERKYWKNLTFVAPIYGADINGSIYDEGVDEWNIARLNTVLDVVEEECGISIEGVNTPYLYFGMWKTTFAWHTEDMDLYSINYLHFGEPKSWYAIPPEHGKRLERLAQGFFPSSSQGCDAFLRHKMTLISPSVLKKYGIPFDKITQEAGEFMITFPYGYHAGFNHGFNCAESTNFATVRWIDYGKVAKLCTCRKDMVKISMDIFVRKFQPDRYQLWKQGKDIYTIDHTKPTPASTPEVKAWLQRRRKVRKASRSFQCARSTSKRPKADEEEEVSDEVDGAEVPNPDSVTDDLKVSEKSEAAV
DAX1 inh-1 – DAX1 (NR0B1) inhibition, primary screen. inhibition, % at 6.8 µM. 370,000 tested, 1.1% active. HEK293T StAR-luciferase reporter, SF-1/DAX-1 repression relief;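 active means inhibition above the mean over all tested compounds plus 3 SD, cut at about 3.6% in these data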;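 further: 0% = DAX-1 cells with DMSO and 100% = cells lacking DAX-1 with DMSO; higher inhibition means more luminescence from relief of DAX-1 repression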
NR2E3 ag-2 – activates human NR2E3 receptor; Q9Y5X4; CHO-S Gal4-NCOR/VP16-NR2E3 two-hybrid, luciferase; inhibition of corepressor binding, % at 3.98 µM; 360,000 tested, 0.35% active; AID 602229;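 active means inhibition above the mean of all tested compounds plus 3 SD, cut at about 70% in these data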;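 further: 0% = DMSO with NR2E3 transfected cells and 100% = cells lacking NR2E3 construct; higher means lower luciferase signal from less NR2E3 corepressor binding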
DAX1 inh-2 – inhibitors of human orphan nuclear receptor DAX1 (NR0B1); inhibition, % at 6.75 µM; HEK293 Gal4-DAX1 luciferase reporter, luminescence; P51843; AID 504766; 340,000 tested, 0.99% active;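 active means inhibition above the mean over all tested compounds plus 3 SD, cut at about 4.2% in these data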;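 further: 0% = DAX1-transfected cells with DMSO and 100% = empty-vector control cells with DMSO; inhibition shows as a rise in luminescence from relieved DAX1 repression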
An asterisk follows results filed as active. Shown are actives, neighbours in structure and some others; about 3.2% of the full set was active somewhere.

Screening COc1ccc(NC(=O)Nc2ccc3nccnc3c2)cc1 returned SMARCA2 activ 7.9*, NR2E3 ag-1 -5, JMJD2C inh -4, DAX1 inh-1 2, NR2E3 ag-2 -124 and DAX1 inh-2 3.
`CC(C)[C@H](NC(=O)c1ccccc1)C(=O)N1CCC[C@H]1C(=O)NCc1ccccc1` gave SMARCA2 activ 0 and DAX1 inh-1 0.
For CCCCc1nc2cc(C(=O)N3CCCC3)ccc2o1 the results were SMARCA2 activ 1, NR2E3 ag-1 1, JMJD2C inh 4, DAX1 inh-1 4.0*, NR2E3 ag-2 -43 and DAX1 inh-2 1.
Screening O=C(Cc1ccc(Cl)cc1)Nc1ccccc1C(=O)Nc1ccc(C(=O)O)cc1 returned SMARCA2 activ -1, NR2E3 ag-1 0, JMJD2C inh 2, DAX1 inh-1 1, NR2E3 ag-2 2 and DAX1 inh-2 2.
Screening COc1ccc(CCNC(=O)CN(c2ccc(OC)cc2)S(C)(=O)=O)cc1 returned SMARCA2 activ 0, NR2E3 ag-1 0, JMJD2C inh -17, DAX1 inh-1 0, NR2E3 ag-2 -26 and DAX1 inh-2 6.4*.
Screening CCOC(=O)N1N=C(c2ccc(OC)cc2)CC1(O)C(F)(F)F (stereo not drawn) returned SMARCA2 activ 7, NR2E3 ag-1 0, JMJD2C inh -2, DAX1 inh-1 4.1*, NR2E3 ag-2 -130 and DAX1 inh-2 1.
Screening Cc1[nH]c2ccccc2c1Cc1n[nH]c(=S)n1C returned SMARCA2 activ 0, NR2E3 ag-1 4, JMJD2C inh -26, DAX1 inh-1 -1, NR2E3 ag-2 -23 and DAX1 inh-2 1.
`COC(=O)[C@]12C[C@H](CC(=O)NCc3cccc(C(F)(F)F)c3)C(=O)N(CCC3=CCCCC3)C1=C[C@H](C(C)C)O[C@@H]2C1CC1` gave SMARCA2 activ -1 and DAX1 inh-1 -1.
`COc1cc(C(=O)O/N=C(\N)c2cccc([N+](=O)[O-])c2)cc(OC)c1OC` gave SMARCA2 activ -4, NR2E3 ag-1 -3, JMJD2C inh -21, DAX1 inh-1 0, NR2E3 ag-2 -7 and DAX1 inh-2 5.1*.
COc1ccc2[nH]c(=O)c(CNc3ccccc3)cc2c1 was read as SMARCA2 activ 7, NR2E3 ag-1 1, JMJD2C inh 1, DAX1 inh-1 2, NR2E3 ag-2 -96 and DAX1 inh-2 4.5*.
O=C(O)c1ccc(-n2nc(-c3ccccc3O)nc2-c2ccccc2O)cc1 was read as SMARCA2 activ -6 and DAX1 inh-1 -2.
Screening Cc1ccc(OC(=O)c2sc(Cl)nc2C)cc1C returned SMARCA2 activ -1, NR2E3 ag-1 2, DAX1 inh-1 0, NR2E3 ag-2 -1 and DAX1 inh-2 4.3*.
`COC(=O)[C@]12C[C@H](CC(=O)NCCCCc3ccccc3)C(=O)N(CCc3ccc(OC)c(OC)c3)C1=C[C@H](C1CCCC1)O[C@@H]2C` gave SMARCA2 activ -3 and DAX1 inh-1 -1.
`CC1=NC(=O)C(N=Nc2ccccc2)N1c1ccccc1` (stereo not drawn) gave SMARCA2 activ 3, NR2E3 ag-1 0, JMJD2C inh 7, DAX1 inh-1 1, NR2E3 ag-2 -61 and DAX1 inh-2 4.6*.
`Cc1cccc(C)c1-n1nnnc1C1(C)CCC(=O)N1Cc1ccco1` (stereo not drawn) gave SMARCA2 activ -3, DAX1 inh-1 1 and NR2E3 ag-2 -28.
Screening CCN1CCc2nc(NC(=O)Cc3ccc4c(c3)OCCO4)sc2C1 returned SMARCA2 activ 0, NR2E3 ag-1 -5, JMJD2C inh -6, DAX1 inh-1 0, NR2E3 ag-2 -8 and DAX1 inh-2 0.
O=C(CSc1nnc(-c2ccncc2)n1-c1ccc(Br)cc1)c1ccccc1 was read as SMARCA2 activ -1 and DAX1 inh-1 0.

Screening results from PubChem.
